ChEMBL document CHEMBL3414564, “3'-functionalized adamantyl cannabinoid receptor probes” (J Med Chem, 2015)
The source made the active and inactive calls. No cut-off for these calls is given here.

Legend:
Cannabinoid receptor 1 [1] = molecular target: T1, Cannabinoid receptor 1 (Rattus norvegicus, UniProt P20272); test: Displacement of [3H]CP-55,940 from CB1 receptor in rat brain membranes; assay type: cell membranes, Membrane
Method in brief: (§1)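 Competition binding against [3H]CP-55,940 on rat brain membranes (CB1) or on membranes of HEK293 cells expressing mouse or human CB2. IC50 by nonlinear regression, converted to Ki. For isothiocyanates the value is an apparent Ki (Ki*), which depends on pretreatment time. Triplicate points; mean of three independent experiments.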

Cannabinoid receptor 2 [2] = molecular target: Cannabinoid receptor 2 (Mus musculus, UniProt P47936); test: Displacement of [3H]CP-55,940 from mouse CB2 receptor expressed in HEK293 cell membranes; method in brief: as §1
Cannabinoid receptor 2 (Mus musculus, UniProt P47936), sequence (P47936 whole entry): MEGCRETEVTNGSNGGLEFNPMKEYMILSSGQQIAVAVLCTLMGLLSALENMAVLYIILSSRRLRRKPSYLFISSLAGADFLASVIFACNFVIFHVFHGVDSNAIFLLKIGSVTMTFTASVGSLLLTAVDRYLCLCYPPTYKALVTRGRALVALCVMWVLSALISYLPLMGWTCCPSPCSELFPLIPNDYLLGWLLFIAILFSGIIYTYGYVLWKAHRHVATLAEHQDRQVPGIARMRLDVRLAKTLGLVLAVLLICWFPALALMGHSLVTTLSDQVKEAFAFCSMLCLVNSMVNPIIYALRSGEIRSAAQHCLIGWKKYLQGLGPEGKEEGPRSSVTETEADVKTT

Cannabinoid receptor 2 [3] = molecular target: T2, Cannabinoid receptor 2 (Homo sapiens, UniProt P34972); test: Displacement of [3H]CP-55,940 from human CB2 receptor expressed in HEK293 cell membranes; method in brief: as §1
T2 sequence (P34972 whole entry): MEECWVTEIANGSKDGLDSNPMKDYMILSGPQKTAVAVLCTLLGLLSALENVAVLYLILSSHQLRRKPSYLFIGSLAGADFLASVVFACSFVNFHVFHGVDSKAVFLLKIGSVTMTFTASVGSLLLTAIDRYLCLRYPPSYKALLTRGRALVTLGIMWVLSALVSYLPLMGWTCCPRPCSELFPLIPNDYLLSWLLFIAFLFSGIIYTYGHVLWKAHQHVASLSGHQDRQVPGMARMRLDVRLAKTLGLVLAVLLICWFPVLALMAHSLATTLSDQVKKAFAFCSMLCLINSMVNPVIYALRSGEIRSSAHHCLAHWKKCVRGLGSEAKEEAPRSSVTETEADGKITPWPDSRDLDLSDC

Cannabinoid receptor 1 [4] = molecular target: T1, Cannabinoid receptor 1; test: Displacement of [3H]CP-55,940 from CB1 receptor in rat brain membranes incubated for 15 mins; assay type: cell membranes, Membrane
Method in brief: (§2)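 Competition binding on rat brain membranes (CB1) against [3H]CP-55,940. Membranes were pretreated with the covalently reacting isothiocyanate ligand for the stated time (15, 30, 60 or 90 min) before the binding step. IC50 came from nonlinear regression and was converted to Ki. Values are reported as a time-dependent apparent Ki (Ki*).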

Cannabinoid receptor 1 [5] = molecular target: T1, Cannabinoid receptor 1; test: Displacement of [3H]CP-55,940 from CB1 receptor in rat brain membranes incubated for 30 mins; assay type: cell membranes, Membrane; method in brief: as §2
Cannabinoid receptor 1 [6] = molecular target: T1, Cannabinoid receptor 1; test: Displacement of [3H]CP-55,940 from CB1 receptor in rat brain membranes incubated for 60 mins; assay type: cell membranes, Membrane; method in brief: as §2
Cannabinoid receptor 1 [7] = molecular target: T1, Cannabinoid receptor 1; test: Displacement of [3H]CP-55,940 from CB1 receptor in rat brain membranes incubated for 90 mins; assay type: cell membranes, Membrane; method in brief: as §2
Cannabinoid receptor 1 [8] = molecular target: T1, Cannabinoid receptor 1; test: Agonist activity at rat CB1 receptor expressed in HEK293 cells assessed as inhibition of forskolin-induced cAMP accumulation incubated for 60 mins
[9] = molecular target: Cannabinoid receptor 1 (Rattus norvegicus) (UniProt P20272); test: Agonist activity at rat CB1 receptor expressed in HEK293 cells assessed as inhibition of forskolin-induced cAMP accumulation incubated for 60 mins relative to 500 nM CP-55,940; assay type: functional, cell-based
Cannabinoid receptor 1 (Rattus norvegicus), sequence (P20272 whole entry): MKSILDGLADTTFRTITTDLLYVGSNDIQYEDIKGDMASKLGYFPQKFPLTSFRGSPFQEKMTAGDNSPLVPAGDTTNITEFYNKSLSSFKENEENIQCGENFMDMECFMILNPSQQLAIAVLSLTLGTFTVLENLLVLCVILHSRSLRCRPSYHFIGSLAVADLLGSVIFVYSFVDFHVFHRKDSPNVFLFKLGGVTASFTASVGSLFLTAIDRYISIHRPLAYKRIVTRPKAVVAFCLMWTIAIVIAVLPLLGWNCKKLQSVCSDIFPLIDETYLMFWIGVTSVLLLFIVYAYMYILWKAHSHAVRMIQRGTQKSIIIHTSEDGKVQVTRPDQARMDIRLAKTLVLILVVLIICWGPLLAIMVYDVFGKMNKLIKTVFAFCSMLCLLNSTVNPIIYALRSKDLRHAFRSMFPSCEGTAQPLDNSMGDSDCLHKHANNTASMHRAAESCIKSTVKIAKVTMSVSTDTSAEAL

Cannabinoid receptor 2 [10] = molecular target: T2, Cannabinoid receptor 2; test: Activity at human CB2 receptor expressed in HEK293 cells assessed as inhibition of forskolin-induced cAMP accumulation up to 3 uM incubated for 60 mins; assay type: functional, cell-based
Method in brief: (§3)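 Forskolin-stimulated cAMP in HEK293 cells stably expressing rCB1 or hCB2, detached non-enzymatically and washed in HBSS, 1000–1500 cells/well. Compound series given in stimulation buffer with 2 μM forskolin (final), 30 min at room temperature. Eu-cAMP tracer and anti-cAMP TR-FRET detection reagents were then added for 60 min at room temperature. EC50 by nonlinear regression; two independent experiments in triplicate.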

[11] = molecular target: Cannabinoid receptor 1 (Rattus norvegicus) (UniProt P20272); test: Covalent binding affinity to CB1 receptor in rat brain membranes assessed as covalent labeling at 10 times Ki level incubated for 30 mins at 37 degC followed by UV irradiation by [3H]CP-55,940 radioligand binding assay; assay type: cell membranes; settings: Membrane
Method in brief: (§4)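 Membranes were incubated with azido ligand at 10× its Ki for 30 min at 37 °C with gentle agitation, then given UV at 254 nm for 1 min. They were washed twice with 1% BSA in TME and once with TME, and pelleted. A blank membrane sample was run in parallel. Bmax came from [3H]CP-55,940 saturation binding at 0.5–23.8 nM with 25 μg protein, 1 h at 30 °C. Nonspecific binding was taken with 4 μM unlabeled CP-55,940. Labeling % = (Bmax control − Bmax ligand)/Bmax control × 100.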

Cannabinoid receptor 2 [12] = molecular target: T2, Cannabinoid receptor 2; test: Covalent binding affinity to human CB2 receptor expressed in HEK293 cell membranes assessed as covalent labeling at 10 times Ki level incubated for 30 mins at 37 degC followed by UV irradiation by [3H]CP-55,940 radioligand binding assay; method in brief: as §4
[13] = molecular target: Cannabinoid receptor 1 (Rattus norvegicus) (UniProt P20272); test: Irreversible binding affinity to CB1 receptor in rat brain membranes assessed as receptor occupancy at 10 times Ki level incubated for 15 mins by [3H]CP-55,940 radioligand binding assay; assay type: cell membranes; settings: Membrane
Method in brief: (§5)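 Rat brain CB1 membranes were pretreated with isothiocyanate ligand at 10× its Ki at 37 °C for 15, 30 or 60 min. The control was 60 min without ligand. Unbound ligand was removed by BSA/TME washes and centrifugation. Bmax came from [3H]CP-55,940 saturation binding at 0.5–23.8 nM, 25 μg protein, 1 h at 30 °C, with 4 μM unlabeled CP-55,940 for nonspecific binding. Irreversible occupancy = percent Bmax reduction.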

[14] = molecular target: Cannabinoid receptor 1 (Rattus norvegicus) (UniProt P20272); test: Irreversible binding affinity to CB1 receptor in rat brain membranes assessed as receptor occupancy at 10 times Ki level incubated for 30 mins by [3H]CP-55,940 radioligand binding assay; assay type: cell membranes; settings: Membrane; method in brief: as §5
[15] = molecular target: Cannabinoid receptor 1 (Rattus norvegicus) (UniProt P20272); test: Binding affinity to CB1 receptor in rat brain membranes assessed as receptor occupancy at 10 times Ki level incubated for 60 mins by [3H]CP-55,940 radioligand binding assay; assay type: cell membranes; settings: Membrane; method in brief: as §5
Cannabinoid receptor 2 [16] = molecular target: T2, Cannabinoid receptor 2; test: Inverse agonist activity at human CB2 receptor expressed in HEK293 cells assessed as inhibition of forskolin-induced cAMP accumulation incubated for 60 mins; assay type: functional, cell-based; method in brief: as §3
Cannabinoid receptor 2 [17] = molecular target: T2, Cannabinoid receptor 2; test: Inverse agonist activity at human CB2 receptor expressed in HEK293 cells assessed as inhibition of forskolin-induced cAMP accumulation incubated for 60 mins relative to 500 nM CP-55,940; assay type: functional, cell-based

T1 sequence (P20272 whole entry): as above

SMILES | EC50 (Cannabinoid receptor 1 [8]) [nM] | Emax [9] [%] | Activity (Cannabinoid receptor 2 [10]) | Activity [11] | Activity (Cannabinoid receptor 2 [12]) | Ki (Cannabinoid receptor 1 [1]; read-out: Ki) [nM] | Ki (Cannabinoid receptor 2 [2]; read-out: Ki) [nM] | Ki (Cannabinoid receptor 2 [3]; read-out: Ki) [nM] | EC50 (Cannabinoid receptor 2 [16]) [nM] | Emax (Cannabinoid receptor 2 [17]) [%] | other results
CC1(C)Oc2cc([C@]34CC5CC(C[C@@](N=C=S)(C5)C3)C4)cc(O)c2[C@@H]2C[C@H](O)CC[C@H]21 | 12 | 68 | inactive | 54% | 25% |  |  |  |  |  | Ki (Cannabinoid receptor 1 [1]; read-out: Ki(app)): 35.4 nM; Ki (Cannabinoid receptor 2 [2]; read-out: Ki(app)): 31.7 nM; Ki (Cannabinoid receptor 2 [3]; read-out: Ki(app)): 13.1 nM; Ki (Cannabinoid receptor 1 [4]): 96 nM; Ki (Cannabinoid receptor 1 [5]): 58.6 nM; Ki (Cannabinoid receptor 1 [6]): 35.4 nM; Ki (Cannabinoid receptor 1 [7]): 35.7 nM; Activity [13]: 26%; Activity [14]: 54%; Activity [15]: Active
CC1(C)Oc2cc([C@]34CC5CC(C[C@@](C(=O)O)(C5)C3)C4)cc(O)c2[C@@H]2C[C@H](O)CC[C@H]21 |  |  |  |  |  | > 1000 | > 1000 | > 1000 |  |  | 
CC1(C)Oc2cc([C@]34CC5CC(C[C@@](CN=[N+]=[N-])(C5)C3)C4)cc(O)c2[C@@H]2C[C@H](O)CC[C@H]21 | 2.4 | 45 | inactive | 67% | 60% | 4.4 | 26.4 | 9.6 |  |  | 
CC1(C)Oc2cc(C34CC5CC(CC(C5)C3)C4)cc(O)c2[C@@H]2C[C@H](O)CC[C@H]21 | 2.7 | 69 | inactive |  |  |  |  |  |  |  | 
CC1(C)Oc2cc([C@]34CC5CC(C[C@@](C(N)=O)(C5)C3)C4)cc(O)c2[C@@H]2C[C@H](O)CC[C@H]21 |  |  |  |  |  | 297 | 947 | 337 |  |  | 
CC1(C)Oc2cc([C@]34CC5CC(C[C@@](C#N)(C5)C3)C4)cc(O)c2[C@@H]2C[C@H](O)CC[C@H]21 | 95.2 | 82 |  |  |  | 45.8 | 2.8 | 4.2 | 90.7 | -93 | 
CC1(C)Oc2cc([C@]34CC5CC(C[C@@](N)(C5)C3)C4)cc(O)c2[C@@H]2C[C@H](O)CC[C@H]21 |  |  |  |  |  | > 1000 | > 1000 | > 1000 |  |  | 
CC1(C)Oc2cc([C@]34CC5CC(C[C@@](CN=C=S)(C5)C3)C4)cc(O)c2[C@@H]2C[C@H](O)CC[C@H]21 | 0.8 | 94 |  | 63% | 74% |  |  |  | > 400 | -91 | Ki (Cannabinoid receptor 1 [1]; read-out: Ki(app)): 3 nM; Ki (Cannabinoid receptor 2 [2]; read-out: Ki(app)): 34.6 nM; Ki (Cannabinoid receptor 2 [3]; read-out: Ki(app)): 10.3 nM
CC1(C)Oc2cc([C@]34CC5CC(C[C@@](CN)(C5)C3)C4)cc(O)c2[C@@H]2C[C@H](O)CC[C@H]21 |  |  |  |  |  | > 1000 | > 1000 | > 1000 |  |  | 
CC1(C)Oc2cc([C@]34CC5CC(C[C@@](CC#N)(C5)C3)C4)cc(O)c2[C@@H]2C[C@H](O)CC[C@H]21 | 5.4 | 78 |  | inactive | inactive | 2.6 | 4.4 | 4.6 | 83.1 | -78 | 
COC(=O)N[C@]12CC3CC(C1)C[C@](c1cc(O)c4c(c1)OC(C)(C)[C@@H]1CC[C@@H](O)C[C@@H]41)(C3)C2 | 1.6 | 71 |  |  |  | 29.1 | 2.1 | 8.4 | 15.8 | -74 | 
CC1(C)Oc2cc([C@]34CC5CC(C[C@@](N=[N+]=[N-])(C5)C3)C4)cc(O)c2[C@@H]2C[C@H](O)CC[C@H]21 | 4.4 | 73 | inactive | 61% | 26% | 18.6 | 38.4 | 24.8 |  |  | 
